Assay outcomes: PubChem BioAssay, The Scripps Research Institute Molecular Screening Center
Most compounds without a hit are left out; they make up all but 4.2% or so of the library.
CHO parental Ca = counter-screen for OX1R antagonists: effect in parental CHO cells; parental CHO-K1, ATP-induced calcium, Fluo-8 fluorescence; inhibition, % at 5.6 µM; 330,000 tested, 0.63% active; AID 463079;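 active means inhibition above that plate's mean sample inhibition plus 3 SD, cut at about 26% in these data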;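 further: 0% = ATP-challenged DMSO wells and 100% = DMSO wells without ATP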
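material = parental CHO cells | also added = ATP as calcium-mobilizing challenge | dosing = single point at 5.6 µM | detection = intracellular calcium via Fluo-8 no-wash fluorescent dye | read-out = % inhibition | benchmarks = low control ATP plus DMSO, high control DMSO only | repeats = one well per compound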
OX1R antag-1 = blocks the human orexin 1 receptor. OX1R-expressing cells, FRET antagonist read-out. inhibition, % at 6.6 µM. 330,000 tested, 1.8% active. AID 485270; in the data active means inhibition mostly above about 38%, no sharp cut-off; inactive means mostly below about 40%;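 further: 0% = agonist challenge alone and 100% = reference antagonist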
Target sequence (O43613 whole entry, looked up): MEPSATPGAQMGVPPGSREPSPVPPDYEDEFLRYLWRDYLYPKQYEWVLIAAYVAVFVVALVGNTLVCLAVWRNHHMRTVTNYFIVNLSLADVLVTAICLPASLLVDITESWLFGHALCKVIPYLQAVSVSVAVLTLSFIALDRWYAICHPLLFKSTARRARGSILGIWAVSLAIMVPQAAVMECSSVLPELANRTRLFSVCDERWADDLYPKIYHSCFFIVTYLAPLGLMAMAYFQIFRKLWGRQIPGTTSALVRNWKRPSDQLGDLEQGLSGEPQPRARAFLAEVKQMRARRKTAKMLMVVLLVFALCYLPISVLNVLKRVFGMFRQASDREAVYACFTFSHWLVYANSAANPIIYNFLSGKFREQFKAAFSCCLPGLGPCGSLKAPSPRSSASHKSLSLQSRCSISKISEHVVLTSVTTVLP
TAAR1 antag = antagonists of human TAAR1. CHO RD-HGA16 TAAR1, Fluo-8 calcium fluorescence, antagonist. Q96RJ0. inhibition, % at 3 µM. 360,000 tested, 1.5% active;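 active means inhibition above a per-plate cutoff, the mean inhibition of test compounds on that plate plus 3 SD, cut at about 49% in these data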;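 further: 0% = DMSO plus EC80 beta-PEA response and 100% = DMSO alone without agonist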
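test system = CHO RD-HGA16 cells bearing hTAAR1 | replication = singlicate | controls = DMSO-only wells and EC80 β-PEA-stimulated wells | reagent = EC80 β-phenethylamine stimulus | read-out basis = percent inhibition of PEA-evoked calcium signal, max/basal emission ratio | schedule = seeding 17-24 h prior, 75-min 37 °C, 30-min RT dye loading | signal = kinetic Fluo-8 calcium fluorescence measurement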
GalR3 antagonist = blocks the human galanin receptor 3; HEK293 GalR3-CNG cAMP membrane potential fluorescence; galR3 body fused to GalR1 C-terminus; O60755; inhibition, % at 3 µM; 360,000 tested, 0.44% active;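 active means inhibition above the screen-wide average plus 3 SD, cut at about 13% in these data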;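 further: forskolin and galanin both at EC90 stimulate the cells; cAMP rise reported by CNG channel membrane potential dye signal; 0% = forskolin plus galanin with DMSO and 100% = forskolin alone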
Target sequence (O60755 1-299 limits assumed): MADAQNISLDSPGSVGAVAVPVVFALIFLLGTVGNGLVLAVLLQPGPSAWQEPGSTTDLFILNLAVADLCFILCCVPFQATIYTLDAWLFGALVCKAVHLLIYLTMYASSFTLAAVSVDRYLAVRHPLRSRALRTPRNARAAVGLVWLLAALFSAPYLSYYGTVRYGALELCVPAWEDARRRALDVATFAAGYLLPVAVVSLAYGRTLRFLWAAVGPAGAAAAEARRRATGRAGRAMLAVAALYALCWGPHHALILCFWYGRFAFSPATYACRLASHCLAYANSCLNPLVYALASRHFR
OX1R antag-2 = blocks the human orexin 1 receptor; CHO/OX1R cells, Fluo-8 calcium fluorescence, orexin A; inhibition, % at 5 µM; 330,000 tested, 0.43% active; AID 434989;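 active means inhibition above its plate's threshold, mean inhibition of all tested compounds on the plate plus 3 SD, cut at about 37% in these data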;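 further: 0% = orexin A challenge wells and 100% = SB-334867-A antagonist wells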
TAAR1 agonist = agonists of human TAAR1. AID 624467. CHO RD-HGA16 TAAR1, Fluo-8 calcium fluorescence; vehicle wells 0%, saturating PEA agonist 100%. 360,000 tested, 0.99% active. activation, % at 3 µM. Q96RJ0;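 active means activation above the mean activation of all test compounds in the run plus 3 SD, cut at about 38% in these data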
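Test system: RD-HGA16 (CHO) cells co-expressing Gα16 and hTAAR1; dosing: one-point dosing at 3 µM (nominal); timing: 17-24 h seeding, 75 min 37 °C dye, 30 min RT; signal: kinetic Fluo-8 calcium fluorescence; read-out basis: % activation relative to PEA EC100 response; controls: DMSO and PEA EC100; replicates: n 1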
TAAR1 ag confirm = human TAAR1 agonism, confirmed. shares compounds with TAAR1 agonist. CHO RD-HGA16 TAAR1, Fluo-8 calcium fluorescence; scaled: DMSO 0%, maximal phenethylamine 100%. activation, % at 3 µM. 2,400 tested, 82% active;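 active means activation above a cutoff set at the run's mean compound activation plus 3 SD, cut at about 39% in these data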
Ga16 ag counter = nonselective agonism, TAAR1 counter-screen; shares compounds with TAAR1 agonist; CHO-Ga16 parental, Fluo-8 calcium fluorescence; normalized to maximal ATP response, DMSO zero; activation, % at 3 µM; 2,400 tested, 50% active;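 active means activation above the run cutoff, the mean activation over all tested wells plus 3 SD, cut at about 12% in these data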;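 further: 0% = DMSO wells and 100% = maximal ATP response on the peak over basal ratio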
TAAR1 desensitize = human TAAR1 agonist that also desensitizes the receptor; shares compounds with TAAR1 agonist; CHO RD-HGA16 hTAAR1, Fluo-8 calcium, beta-PEA response inhibition; inhibition, % at 3 µM; 2,400 tested, 46% active;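 active means inhibition above the run cutoff, the mean inhibition of all test compounds plus 3 SD, cut at about 49% in these data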;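 further: beta-PEA stimulus applied at its EC80; loss of beta-PEA calcium signal after compound pretreatment read as receptor desensitization; 0% = DMSO with beta-PEA at EC80 and 100% = DMSO alone without agonist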
Ga16 nonsel ant = counter-screen for TAAR1 agonists: nonselective Ga16 antagonists | shares compounds with TAAR1 agonist | CHO-Ga16 ATP-induced calcium, Fluo-8 fluorescence | inhibition, % at 3 µM | 2,400 tested, 39% active | AID 651952;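 active means inhibition above the plate's mean compound inhibition plus 3 SD, computed per plate, cut at about 22% in these data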;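 further: 0% = EC80 ATP with DMSO and 100% = DMSO wells without ATP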
* = called active by the depositor.

For NC(Cc1ccc(C(F)(F)F)cc1)c1csc(Nc2cc(Oc3ccccc3)ncn2)n1 (stereo not drawn) the results were TAAR1 antag 9.2, GalR3 antagonist 7.9, TAAR1 agonist 48.3*, TAAR1 ag confirm 38.1*, Ga16 ag counter 21.2*, TAAR1 desensitize 42.6 and Ga16 nonsel ant 37.8*.
Screening CCOC(=O)c1c(CSC(=N)N)n(-c2ccc(C)cc2)c2cc(Br)c(OC(C)=O)cc12 returned CHO parental Ca 3.5, OX1R antag-1 5.6, TAAR1 antag 14.6, GalR3 antagonist -11.3, OX1R antag-2 3.6, TAAR1 agonist 62.6*, TAAR1 ag confirm 92.4*, Ga16 ag counter 58.8*, TAAR1 desensitize 66.0* and Ga16 nonsel ant 51.9*.
Screening O=C(/C=C/c1ccc(OCCCF)cc1)NCc1cccc(Cl)c1 returned CHO parental Ca 2.1, OX1R antag-1 25.6, TAAR1 antag -2.1, GalR3 antagonist -5.5, OX1R antag-2 -5.5 and TAAR1 agonist 3.3.
Screening O=C(NCCC1=CCCCC1)c1coc(=O)c(Br)c1 returned CHO parental Ca -9.8, OX1R antag-1 16.1, TAAR1 antag 14.4, GalR3 antagonist -5.9, OX1R antag-2 -30.3, TAAR1 agonist 62.0*, TAAR1 ag confirm 48.3*, Ga16 ag counter 1.2, TAAR1 desensitize 1.6 and Ga16 nonsel ant -0.7.
O=C(COC(=O)C1CC2C=CC1C2)Nc1cccc(S(=O)(=O)N2CCCCC2)c1 (stereo not drawn) was read as CHO parental Ca -11.3, OX1R antag-1 19.7, TAAR1 antag 20.5, GalR3 antagonist 1.0, OX1R antag-2 -3.6 and TAAR1 agonist 5.5.
Screening O=C(NCCc1cccs1)c1ccc(CS(=O)Cc2ccc(Cl)cc2)o1 (stereo not drawn) returned CHO parental Ca -23.7, OX1R antag-1 9.6, TAAR1 antag 2.6, GalR3 antagonist -9.2, OX1R antag-2 -23.1, TAAR1 agonist 55.9*, TAAR1 ag confirm 62.0*, Ga16 ag counter 1.6, TAAR1 desensitize 35.5 and Ga16 nonsel ant 5.2.
Screening CCOC(=O)c1sc(NC(=O)c2ccc(Cl)s2)cc1C returned CHO parental Ca -10.0, OX1R antag-1 20.7, TAAR1 antag 8.2, GalR3 antagonist -0.8, OX1R antag-2 -24.0 and TAAR1 agonist -0.3.
For CCC(=NCCc1ccccc1)C1=C(O)CCC1=O the results were CHO parental Ca -19.7, OX1R antag-1 17.7, TAAR1 antag 87.2*, GalR3 antagonist 0.3, OX1R antag-2 -10.3, TAAR1 agonist 86.5*, TAAR1 ag confirm 103.6*, Ga16 ag counter 2.5, TAAR1 desensitize 92.7* and Ga16 nonsel ant -3.1.
Screening O=C(C1CCCN(S(=O)(=O)c2cccnc2)C1)N1CCN(c2ccccn2)CC1 (stereo not drawn) returned CHO parental Ca -12.4, OX1R antag-1 9.8, TAAR1 antag -0.7, GalR3 antagonist -3.2, OX1R antag-2 -1.8 and TAAR1 agonist 2.3.
Screening COc1ccc(-c2noc(CCC(=O)NCCc3ccccc3)n2)cc1 returned CHO parental Ca -13.0, OX1R antag-1 17.3, TAAR1 antag -1.0, GalR3 antagonist -7.7, OX1R antag-2 -26.8, TAAR1 agonist 50.8*, TAAR1 ag confirm 62.3*, Ga16 ag counter 4.2, TAAR1 desensitize 31.5 and Ga16 nonsel ant 9.9.
Screening O=[N+]([O-])c1cc(Cl)ccc1N1CCCC1 returned CHO parental Ca -3.6, OX1R antag-1 6.4, TAAR1 antag 12.7, GalR3 antagonist -6.9, OX1R antag-2 -1.9 and TAAR1 agonist 6.3.
`CCN(C)C1CN(Cc2cn(CCCOC)nn2)S(=O)(=O)C1` (stereo not drawn) gave TAAR1 antag 13.7, GalR3 antagonist -5.4 and TAAR1 agonist 0.4.
O=C(c1nc2ccccn2c1CNCC1OCCc2ccccc21)N1CCOCC1 (stereo not drawn) was read as CHO parental Ca -23.7, OX1R antag-1 12.0, GalR3 antagonist 0.4, OX1R antag-2 -27.6, Ga16 ag counter 3.4 and Ga16 nonsel ant 12.6.
COc1ccc(/C=N/NC(=O)c2nnn(-c3nonc3N)c2-c2cccc(OC)c2)cc1 was read as CHO parental Ca -16.9, OX1R antag-1 28.5, TAAR1 antag 74.8*, GalR3 antagonist -9.2, OX1R antag-2 -7.7, TAAR1 agonist 149.3*, TAAR1 ag confirm 120.9*, Ga16 ag counter 86.5*, TAAR1 desensitize 72.0* and Ga16 nonsel ant 32.2*.
`COc1ccc(NC(=S)N2CCc3ccccc3C2)cc1` gave CHO parental Ca -7.4, OX1R antag-1 12.9, TAAR1 antag 52.8*, GalR3 antagonist -5.0, OX1R antag-2 -3.9, TAAR1 agonist 83.7*, TAAR1 ag confirm 93.4*, Ga16 ag counter 9.2, TAAR1 desensitize 31.1 and Ga16 nonsel ant -3.2.
For CCC1=NN2C(=N)/C(=C/c3cc(C)n(Cc4ccccc4)c3C)C(=O)N=C2S1 the results were CHO parental Ca 69.9*, OX1R antag-1 18.9, TAAR1 antag 90.8*, GalR3 antagonist -5.9, OX1R antag-2 96.6*, TAAR1 agonist 104.0*, TAAR1 ag confirm 104.4*, Ga16 ag counter 71.8*, TAAR1 desensitize 94.6* and Ga16 nonsel ant 76.9*.
COc1cc(Cl)ccc1OCc1cc(C(=O)N2CCN(C)C(=O)[C@@H]2C)no1 was read as TAAR1 antag 9.1, GalR3 antagonist -3.0 and TAAR1 agonist 0.2.
CCc1ccc(CNCc2ccc(F)cc2)cc1 was read as CHO parental Ca -6.9, OX1R antag-1 9.0, TAAR1 antag 5.1, GalR3 antagonist -6.7, OX1R antag-2 -12.3 and TAAR1 agonist 15.2.
Screening O=C(/C=C/c1ccc([N+](=O)[O-])cc1)NC1CC2CCC1C2 (stereo not drawn) returned CHO parental Ca -23.4, OX1R antag-1 39.4, TAAR1 antag -9.9, GalR3 antagonist 0.7, OX1R antag-2 -21.2 and TAAR1 agonist 2.2.
